Measurements collected from several papers.
Lines come from different studies, so protocols differ.
Target: Sodium-dependent noradrenaline transporter (SLC6A2, Homo sapiens, UniProt P23975)

| SMILES | read-out | mode | method | cell line | tested at | inhibition |
| --- | --- | --- | --- | --- | --- | --- |
| COC(=O)c1ccc(-n2c(C)cc(C(=O)CSc3ccc(NC(C)=O)cc3)c2C)cc1 | ligand displacement |  | radioligand |  | 10 µM | 50% |
| Fc1ccc(C(c2ccc(F)cc2)c2nnnn2CCCCN2CCC(c3ccccc3)CC2)cc1 | transporter uptake | inhibitor |  | HEK293 | 1 µM | 64.4% |
| Ic1cccc2cnccc12 | ligand displacement |  | radioligand |  | 10 µM | 44% |
| O[C@@H]1[C@H](O)[C@@H]2C[C@@H]2[C@H]1n1cnc2c(NCCc3ccccc3)nc(C#Cc3ccccc3Cl)nc21 | ligand displacement |  | radioligand |  | 10 µM | 24% |
| N#Cc1cc(Cn2c(N3CCCC3)nc3ccccc32)ccc1F | ligand displacement |  |  |  | 10 µM | 39.4% |
| CCN(CC)c1ccc(C2Nc3ccc(C(=O)c4ccccc4)cc3NC3=C2C(=O)CC(C)(C)C3)cc1 (stereo not drawn) | ligand displacement |  | radioligand |  | 10 µM | 51% |
| c1ccc(C2CCN(CCCCn3nnnc3C(c3ccccc3)c3ccccc3)CC2)cc1 | transporter uptake | inhibitor |  | HEK293 | 1 µM | 66.3% |
| O[C@@H]1[C@H](O)[C@@H]2C[C@@H]2[C@H]1n1cnc2c(NCc3cccc(Cl)c3)nc(C#Cc3ccc(F)c(F)c3)nc21 | ligand displacement |  | radioligand |  | 10 µM | 51% |
| Clc1ccc(C(c2ccccc2)c2nnnn2CCCCN2CCC(CCc3ccccc3)CC2)cc1 (stereo not drawn) | transporter uptake | inhibitor |  | HEK293 | 1 µM | 72.4% |
| O=C(c1ccc(Cl)cc1)N(Cc1ccccc1)C1CCCCC1 | cell-free assay |  |  |  | 10 µM | 14.9% |
| Clc1ccc(C(c2ccc(Cl)cc2)c2nnnn2CCCN2CCC(CCCc3ccccc3)CC2)cc1 | transporter uptake | inhibitor |  | HEK293 | 1 µM | 10.8% |
| COc1ccc(-n2nc(OCCCN3CCCCC3)ccc2=O)cc1 | ligand displacement |  |  |  | 1 µM | 18.5% |
